The source of these data is ChEMBL document CHEMBL4321823, “Benzyl Phenylsemicarbazides: A Chemistry-Driven Approach Leading to G Protein-Biased Dopamine D4 Receptor Agonists with High Subtype Selectivity” (J Med Chem, 2019).

In assay [1] the target is T1, D(2) dopamine receptor (Homo sapiens, UniProt P14416). Briefly: Displacement of [3H] Spiperone from human D2L receptor expressed in CHO cells by competitive radioligand binding assay. Type of assay: cell-based. In general terms: Displacement assays read how much labelled ligand stays bound in the presence of the test substance.
The target in assay [2] is T1, D(2) dopamine receptor. Nature of the assay: Displacement of [3H] Spiperone from human D2S receptor expressed in CHO cells by competitive radioligand binding assay. The class given is cell-based.
The target of the next assay is D(3) dopamine receptor (Homo sapiens, UniProt P35462). Nature of the assay: Displacement of [3H] Spiperone from human D3 receptor expressed in CHO cells by competitive radioligand binding assay. The class given is cell-based.
Assay [3] is filed under the species Homo sapiens. Nature of the assay: Selectivity index, ratio of Ki for displacement of [3H] Spiperone from human D2L receptor expressed in CHO cells to Ki for displacement of [3H] Spiperone from human D4.4 receptor expressed in CHO cells. The class given is cell-based. In short, it runs like this:
(§1)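 Competition binding against [3H]spiperone on membranes of CHO cells stably expressing cloned human D2L, D2S, D3 or D4.4 receptors. Ki from monophasic curve fits; mean ± SEM of three to seven experiments, each in triplicate. Selectivity calculated as Ki(D2L, D2S or D3) divided by Ki(D4.4).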

The species entered for assay [4] is Homo sapiens. Briefly: Selectivity index, ratio of Ki for displacement of [3H] Spiperone from human D3 receptor expressed in CHO cells to Ki for displacement of [3H] Spiperone from human D4.4 receptor expressed in CHO cells. Type of assay: cell-based. In short, it runs like this:
as §1

A further assay concerns the target D(1A) dopamine receptor (Homo sapiens, UniProt P21728). Briefly: Displacement of [3H] SCH23390 from D1 receptor (unknown origin).
The target in assay [5] is T2, Alpha-1A adrenergic receptor (Homo sapiens, UniProt P35348).
T2 sequence (P35348 whole entry): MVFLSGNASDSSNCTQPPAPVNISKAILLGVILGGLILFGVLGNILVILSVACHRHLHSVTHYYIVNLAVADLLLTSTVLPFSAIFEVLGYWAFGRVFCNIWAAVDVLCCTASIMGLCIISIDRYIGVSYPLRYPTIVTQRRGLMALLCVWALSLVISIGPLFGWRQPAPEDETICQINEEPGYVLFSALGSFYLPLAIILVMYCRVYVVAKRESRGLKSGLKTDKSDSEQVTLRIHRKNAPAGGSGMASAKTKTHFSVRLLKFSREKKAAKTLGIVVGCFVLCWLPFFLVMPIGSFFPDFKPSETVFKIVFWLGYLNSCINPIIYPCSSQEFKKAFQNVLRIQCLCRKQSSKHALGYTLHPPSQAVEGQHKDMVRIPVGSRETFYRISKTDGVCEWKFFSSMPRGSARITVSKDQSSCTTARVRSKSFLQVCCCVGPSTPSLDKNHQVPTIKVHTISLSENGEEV
Nature of the assay: Displacement of [3H] prazosin from alpha1A adrenergic receptor (unknown origin).

In assay [6] the target is Beta-1 adrenergic receptor (Homo sapiens, UniProt P08588). Nature of the assay: Displacement of [3H] CGP12177 from beta1 adrenergic receptor (unknown origin).
The target in assay [7] is Delta-type opioid receptor (Homo sapiens, UniProt P41143). Nature of the assay: Displacement of [3H] diprenorphine from delta opioid receptor (unknown origin).
Another assay addresses Mu-type opioid receptor (Homo sapiens, UniProt P35372). Nature of the assay: Displacement of [3H] diprenorphine from mu opioid receptor (unknown origin). In short, it runs like this:
(§2)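 Radioligand competition binding; Ki given as mean ± SD from two individual experiments, each run in triplicate.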

In assay [8] the target is T3, Muscarinic acetylcholine receptor M1 (Homo sapiens, UniProt P11229).
T3 sequence (P11229 whole entry): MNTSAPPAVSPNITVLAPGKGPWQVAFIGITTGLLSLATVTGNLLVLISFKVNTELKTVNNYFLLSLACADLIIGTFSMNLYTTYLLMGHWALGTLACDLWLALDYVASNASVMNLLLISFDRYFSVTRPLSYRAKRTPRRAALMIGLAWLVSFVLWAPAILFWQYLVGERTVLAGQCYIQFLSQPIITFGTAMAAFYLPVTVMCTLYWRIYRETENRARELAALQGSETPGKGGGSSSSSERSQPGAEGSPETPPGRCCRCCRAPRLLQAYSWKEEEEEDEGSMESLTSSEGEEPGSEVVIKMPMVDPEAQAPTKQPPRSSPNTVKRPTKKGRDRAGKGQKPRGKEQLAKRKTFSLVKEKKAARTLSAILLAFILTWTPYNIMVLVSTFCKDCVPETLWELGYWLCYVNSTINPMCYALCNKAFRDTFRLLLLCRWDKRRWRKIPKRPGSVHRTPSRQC
Briefly: Displacement of [3H] NMS from muscarinic M1 receptor (unknown origin). In short, it runs like this:
as §2

The target of assay [9] is T4, 5-hydroxytryptamine receptor 1A (Homo sapiens, UniProt P08908).
T4 sequence (P08908 whole entry): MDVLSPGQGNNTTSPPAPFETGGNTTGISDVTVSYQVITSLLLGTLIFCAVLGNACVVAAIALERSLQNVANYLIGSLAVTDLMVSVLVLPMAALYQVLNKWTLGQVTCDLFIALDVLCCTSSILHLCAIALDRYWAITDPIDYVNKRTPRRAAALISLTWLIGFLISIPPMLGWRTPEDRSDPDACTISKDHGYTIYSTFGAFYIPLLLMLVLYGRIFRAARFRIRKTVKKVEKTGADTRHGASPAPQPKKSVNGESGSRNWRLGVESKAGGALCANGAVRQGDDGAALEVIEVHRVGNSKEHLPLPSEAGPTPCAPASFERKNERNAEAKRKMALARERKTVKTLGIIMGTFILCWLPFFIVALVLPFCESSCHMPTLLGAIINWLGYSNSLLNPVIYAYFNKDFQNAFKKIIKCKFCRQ
Nature of the assay: Displacement of [3H] WAY100635 from 5HT1A receptor (unknown origin). A digest of the protocol:
as §2

Assay [10] concerns the target 5-hydroxytryptamine receptor 2A (Homo sapiens, UniProt P28223). Briefly: Displacement of [3H] Ketanserin from 5HT2A receptor (unknown origin).
The target in assay [11] is T5, D(4) dopamine receptor (Homo sapiens, UniProt P21917).
T5 sequence (P21917 whole entry): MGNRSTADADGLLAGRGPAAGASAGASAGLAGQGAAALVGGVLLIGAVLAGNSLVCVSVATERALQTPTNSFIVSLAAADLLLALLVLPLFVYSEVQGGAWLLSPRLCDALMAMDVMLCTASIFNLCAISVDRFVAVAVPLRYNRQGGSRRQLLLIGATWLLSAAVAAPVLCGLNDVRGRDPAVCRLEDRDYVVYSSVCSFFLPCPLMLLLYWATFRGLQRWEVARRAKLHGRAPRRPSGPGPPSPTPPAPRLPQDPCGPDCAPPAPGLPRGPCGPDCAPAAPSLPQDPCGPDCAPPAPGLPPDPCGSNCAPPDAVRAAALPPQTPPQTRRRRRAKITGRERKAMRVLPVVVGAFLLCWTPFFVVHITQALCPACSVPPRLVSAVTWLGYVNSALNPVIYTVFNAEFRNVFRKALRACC
Briefly: Agonist activity at human D4 receptor expressed in HEK293T cells co-expressing G-alphaqi assessed as accumulation of inositol monophosphate using d2-labelled IP1 conjugate incubated for 90 mins by HTRF assay. Type of assay: functional, cell-based. In general terms: Time-resolved FRET reads energy transfer from a long-lived donor to a nearby acceptor.

Assay [12] deals with T5, D(4) dopamine receptor. The class given is cell-based, HEK293.
Assay [13] addresses T5, D(4) dopamine receptor. Briefly: Antagonist activity at […] D4 receptor (unknown origin) expressed in HEK293 cells co-expressing beta-arrestin2 assessed as inhibition of quinpirole-induced beta-arrestin2 recruitment preincubated for 30 mins followed by quinpirole addition and further incubated for 6 hrs by Path-Hunter assay. The class given is cell-based. In general terms: Activated receptors often draw arrestin, which recruitment assays turn into a signal.

For orientation: pKi means the Ki on a negative log10 scale, so that one unit is a factor of ten. As a reminder, the pEC50 is the negative decadic logarithm of the EC50, by convention in mol/L. Usually pIC50 stands for the negative decadic logarithm of the IC50, by convention in mol/L.

Structures are written as SMILES. pEC50, pIC50, pKi: −log10 of the molar value. Some results are limits rather than exact numbers.

T1 sequence (P14416 whole entry): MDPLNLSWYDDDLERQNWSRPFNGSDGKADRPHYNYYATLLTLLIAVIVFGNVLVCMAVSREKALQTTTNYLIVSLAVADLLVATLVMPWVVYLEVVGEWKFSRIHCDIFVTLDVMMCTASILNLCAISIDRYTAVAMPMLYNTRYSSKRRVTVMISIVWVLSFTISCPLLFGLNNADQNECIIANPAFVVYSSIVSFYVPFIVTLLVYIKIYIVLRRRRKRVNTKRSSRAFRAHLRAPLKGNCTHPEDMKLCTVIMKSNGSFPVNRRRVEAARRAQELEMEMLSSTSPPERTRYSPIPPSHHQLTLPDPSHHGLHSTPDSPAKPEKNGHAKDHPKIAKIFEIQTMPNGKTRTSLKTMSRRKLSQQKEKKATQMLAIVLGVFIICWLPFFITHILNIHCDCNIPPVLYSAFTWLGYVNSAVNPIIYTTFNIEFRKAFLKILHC
Sequence of D(1A) dopamine receptor (P21728 whole entry): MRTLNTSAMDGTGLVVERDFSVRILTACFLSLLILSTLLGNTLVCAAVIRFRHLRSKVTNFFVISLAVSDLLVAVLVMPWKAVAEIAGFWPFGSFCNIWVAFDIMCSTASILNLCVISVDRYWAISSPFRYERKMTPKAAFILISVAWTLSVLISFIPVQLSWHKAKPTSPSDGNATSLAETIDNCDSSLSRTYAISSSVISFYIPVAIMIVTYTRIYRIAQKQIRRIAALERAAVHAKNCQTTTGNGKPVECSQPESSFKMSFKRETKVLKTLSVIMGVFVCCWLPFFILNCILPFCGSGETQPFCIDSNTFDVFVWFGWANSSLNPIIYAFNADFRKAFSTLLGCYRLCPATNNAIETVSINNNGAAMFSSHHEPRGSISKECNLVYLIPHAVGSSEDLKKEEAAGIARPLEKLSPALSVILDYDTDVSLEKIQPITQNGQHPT
Sequence of Beta-1 adrenergic receptor (P08588 whole entry): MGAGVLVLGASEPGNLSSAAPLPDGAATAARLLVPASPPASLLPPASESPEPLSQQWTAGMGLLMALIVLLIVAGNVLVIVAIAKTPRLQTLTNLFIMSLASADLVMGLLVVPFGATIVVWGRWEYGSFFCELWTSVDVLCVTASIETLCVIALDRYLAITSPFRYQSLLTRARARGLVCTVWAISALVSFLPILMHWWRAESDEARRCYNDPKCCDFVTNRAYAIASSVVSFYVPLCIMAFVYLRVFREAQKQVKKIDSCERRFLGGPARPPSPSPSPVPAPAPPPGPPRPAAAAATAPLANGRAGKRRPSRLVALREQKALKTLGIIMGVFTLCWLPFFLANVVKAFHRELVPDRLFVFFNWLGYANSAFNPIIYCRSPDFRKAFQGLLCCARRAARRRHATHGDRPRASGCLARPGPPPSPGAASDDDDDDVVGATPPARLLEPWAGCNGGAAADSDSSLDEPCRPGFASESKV
Sequence of Mu-type opioid receptor (P35372 whole entry): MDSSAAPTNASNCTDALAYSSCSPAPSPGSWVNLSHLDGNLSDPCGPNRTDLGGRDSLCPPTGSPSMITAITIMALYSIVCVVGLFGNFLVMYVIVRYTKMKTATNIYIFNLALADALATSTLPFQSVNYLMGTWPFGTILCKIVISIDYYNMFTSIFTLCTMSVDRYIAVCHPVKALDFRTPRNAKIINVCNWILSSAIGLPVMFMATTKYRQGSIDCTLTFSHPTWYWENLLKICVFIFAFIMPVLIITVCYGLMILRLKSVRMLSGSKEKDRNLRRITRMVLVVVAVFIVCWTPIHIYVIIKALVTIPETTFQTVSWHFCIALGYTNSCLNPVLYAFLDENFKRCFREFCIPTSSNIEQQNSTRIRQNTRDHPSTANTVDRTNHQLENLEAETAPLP
Sequence of Delta-type opioid receptor (P41143 whole entry): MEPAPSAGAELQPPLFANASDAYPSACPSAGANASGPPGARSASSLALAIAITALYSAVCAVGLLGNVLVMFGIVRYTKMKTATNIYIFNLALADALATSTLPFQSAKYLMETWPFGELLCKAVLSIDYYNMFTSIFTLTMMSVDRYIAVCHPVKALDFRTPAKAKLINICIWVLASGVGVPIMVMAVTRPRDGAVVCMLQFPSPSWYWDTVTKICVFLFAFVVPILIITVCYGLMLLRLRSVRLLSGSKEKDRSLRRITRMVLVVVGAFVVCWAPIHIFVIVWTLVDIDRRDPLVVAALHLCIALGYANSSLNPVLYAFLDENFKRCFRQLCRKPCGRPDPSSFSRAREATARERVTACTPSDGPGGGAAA
Sequence of 5-hydroxytryptamine receptor 2A (P28223 whole entry): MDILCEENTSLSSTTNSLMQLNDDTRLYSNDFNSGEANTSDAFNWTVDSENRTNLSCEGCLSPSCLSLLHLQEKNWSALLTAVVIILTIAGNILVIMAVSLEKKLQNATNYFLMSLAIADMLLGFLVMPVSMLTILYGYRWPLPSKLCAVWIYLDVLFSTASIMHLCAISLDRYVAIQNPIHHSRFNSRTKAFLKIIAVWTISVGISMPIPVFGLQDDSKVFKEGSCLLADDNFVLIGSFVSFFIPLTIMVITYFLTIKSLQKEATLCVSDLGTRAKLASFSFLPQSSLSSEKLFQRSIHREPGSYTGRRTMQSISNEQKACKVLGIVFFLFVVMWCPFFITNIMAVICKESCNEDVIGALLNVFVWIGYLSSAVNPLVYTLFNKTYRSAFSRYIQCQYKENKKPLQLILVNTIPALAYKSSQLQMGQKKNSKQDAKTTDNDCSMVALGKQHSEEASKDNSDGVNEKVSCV
Sequence of D(3) dopamine receptor (P35462 whole entry): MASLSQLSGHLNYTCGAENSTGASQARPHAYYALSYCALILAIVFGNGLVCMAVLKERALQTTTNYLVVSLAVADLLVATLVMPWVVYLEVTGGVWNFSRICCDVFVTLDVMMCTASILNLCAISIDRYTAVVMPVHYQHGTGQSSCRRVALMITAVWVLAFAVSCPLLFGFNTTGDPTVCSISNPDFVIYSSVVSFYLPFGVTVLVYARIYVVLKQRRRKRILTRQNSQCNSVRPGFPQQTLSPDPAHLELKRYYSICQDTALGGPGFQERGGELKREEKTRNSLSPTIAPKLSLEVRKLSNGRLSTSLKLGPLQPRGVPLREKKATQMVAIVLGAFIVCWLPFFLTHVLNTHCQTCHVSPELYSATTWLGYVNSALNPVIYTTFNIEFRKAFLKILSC

As for `COc1ccccc1N1CCN(CCCNC(=O)NN(Cc2ccc(F)cc2)c2ccccc2)CC1`, the pKi is 6.85 on D(2) dopamine receptor [1]; 6.96 at D(2) dopamine receptor [2]; 6.51 on D(3) dopamine receptor; 6.44 on D(1A) dopamine receptor; 8.80 in assay [5]; less than 4.30 in [6]. The pKi in [7] is 4.72; at Mu-type opioid receptor, 5.64; in [8], 4.82; in assay [9], 7.47; in [10], 6.89. Further, the Ratio Ki in the assay filed under Homo sapiens [3] came out at 250; in the assay filed under Homo sapiens [4], 560. Moreover, the pEC50 at D(4) dopamine receptor [11] is 7.39; at D(4) dopamine receptor [12], 6.30. For the same molecule, at D(4) dopamine receptor [13], the pIC50 is 6.21.
